One block for each compound: values may come before it. Activity calls are given as the source filed them. No cut-off for these calls is given here.
Experiments:
RAW264.7 [1] = assay: Cytotoxicity against mouse RAW264.7 cells assessed as reduction in cell viability incubated for 1 hr under 460 nm LED light illumination and measured after 23 hrs by MTT assay; format: cell-based; conditions: for Activity: mouse, raw264.7
Summary of the method: (§1)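 RAW 264.7 cells (within 5 passages, phenol-red-free DMEM-F12K, 10% FBS) seeded at 1.0×10^4/well for 24 h, then dosed 0.08–100 μM (≤0.4% DMSO). Light arm: blue LED array (66,351 lx) 1 h, then 23 h more; dark arm kept unlit. MTT 4 h, formazan in DMSO, A560 minus A750, normalised to vehicle; 3 biological × 3 technical replicates, mean ± SEM.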

RAW264.7 [2] = assay: Dark toxicity against mouse RAW264.7 cells assessed as reduction in cell viability up to 100 uM after 24 hrs by MTT assay; format: cell-based; conditions: raw264.7, 24 h; summary of the method: as §1
[3] = Solubility of the compound in DMSO at < 50 mM; format: physicochemical
[4] = Solubility of the compound in water at < 50 mM; format: physicochemical; conditions: buffer
[5] = Solubility of the compound in PBS buffer at < 50 mM; format: physicochemical
[6] = Solubility of the compound in FBS supplemented DMEM-F12 medium at < 50 mM; format: physicochemical
[7] = Stability of the compound in DMSO incubated for >= 1 month under dark condition; format: physicochemical
[8] = Stability of the compound in water incubated for >= 1 month under dark condition; format: physicochemical; conditions: buffer
[9] = Stability of the compound in PBS buffer incubated for >= 1 month under dark condition; format: physicochemical
[10] = Stability of the compound in FBS supplemented DMEM-F12 medium incubated for >= 1 month under dark condition
Albumin [11] = biological target: T1, Albumin (Bos taurus, UniProt P02769); assay: Binding affinity to bovine serum albumin at pH 7.4 TRIS buffer by fluorescence based Stern-Volmer plot analysis; format: ADME; conditions: cattle, isolated protein
Summary of the method: (§2)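 Tryptophan fluorescence quench of BSA (1.4 μM) in TRIS buffer pH 7.4 at 295 K, excitation 282 nm, titrated with compound at 0–22.4 μM; data fitted by Stern-Volmer and modified Stern-Volmer plots.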

[12] = Drug metabolism in DMSO assessed as sodium 7-(benzoyloxy)-6-carboxynaphthalene-1-sulfonate metabolite formation at […] after 24 hrs illuminated with visible light by 1H-NMR analysis
Summary of the method: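 Roughly 0.05 mmol compound in 5.0 mL DMSO, under air, irradiated in a photoreactor with 419 nm lamps (2,450 lx) until the lowest-energy absorption band disappeared (~24 h); photoproduct then characterised.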

[13] = Drug uptake in mouse RAW264.7 cells assessed as intracellular accumulation at 50 uM after 4 hrs by Hoechst 33342 staining based fluorescence inverted microscopic method; format: ADME, cell-based; conditions: raw264.7, 4 h
Summary of the method: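 RAW 264.7 cells seeded at 1.0×10^4 cells/[…] in chamber slides, adhered 24 h, exposed to 50 μM compound (from 25 mM DMSO stock; 0.4% DMSO final) 4 h with minimal light; Hoechst 33342 15 min, three PBS washes; imaged at 20x, blue channel ex 310–390/em 420–470 nm.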

[14] = Drug uptake in mouse RAW264.7 cells assessed as extracellular accumulation at 50 uM incubated for 4 hrs under dark condition followed by compound washout by Hoechst 33342 staining based fluorescence inverted microscopic method; format: ADME, cell-based; conditions: raw264.7, 4 h
Summary of the method: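 After 4 h dark incubation of RAW 264.7 cells with 50 μM compound, cells washed with medium containing 10% FBS; pooled washes read by fluorescence (ex 410 nm, slit 3.0 nm) against a 50 μM standard.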

[15] = Drug metabolism in mouse RAW264.7 cells assessed as CO release at 50 uM incubated 4 hrs prior to compound washout followed by 1-Ac addition for 30 mins and subsequent 460 nm LED light illumination for 1 hr by Hoechst 33342 dye based fluorescence assay; format: ADME, cell-based; conditions: raw264.7, 4 h
Summary of the method: (§3)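 RAW 264.7 cells on chamber slides given 50 μM compound 4 h, then washed 3x with plain medium or left unwashed; Nile red CO sensor 1-Ac 5 μM final (0.2% DMSO) 30 min; blue LED (66,351 lx, 2 cm) 1 h at 37 °C, then 1 h dark at 37 °C; Hoechst 33342 stain; red channel ex 550–600/em 598–660 nm.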

[16] = Drug metabolism in mouse RAW264.7 cells assessed as CO release at 50 uM preincubated 4 hrs followed by 1-Ac addition for 30 mins and subsequent 460 nm LED light illumination for 1 hr by Hoechst 33342 dye based fluorescence assay; format: ADME, cell-based; conditions: raw264.7, 50 µM; summary of the method: as §3
RAW264.7 [17] = assay: Cytotoxicity against mouse RAW264.7 cells assessed as reduction in cell viability up to 100 uM incubated for 1 hr under 460 nm LED light illumination and measured after 23 hrs by MTT assay; format: cell-based; conditions: raw264.7, 1 h; summary of the method: as §1
RAW264.7 [18] = assay: Antiinflammatory activity in mouse RAW264.7 cells assessed as reduction in LPS-induced TNF-alpha level up to 1 uM incubated for 4 hrs prior to 460 nm LED light illumination for 1 hr followed by 6 hrs incubation under dark condition and subsequent LPS-stimulation and measured after 1 hr by ELISA; format: functional, cell-based
Summary of the method: (§4)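 RAW 264.7 cells seeded at 1.0×10^4/well, 24 h; compound 0.04–50 μM (0.4% DMSO vehicle) for 4 h without light; one plate then given blue LED (66,351 lx) 1 h at 37 °C. Both plates held 6 h dark at 37 °C, then E. coli O127:B8 LPS 1 μg/mL final for 1 h; supernatant TNF-α by mouse ELISA; 3 experiments, 2 technical replicates, mean ± SEM.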

RAW264.7 [19] = assay: Antiinflammatory activity in mouse RAW264.7 cells assessed as reduction in LPS-induced TNF-alpha expression at up to 50 uM preincubated for 4 hrs followed by 6 hrs incubation under dark condition and subsequent LPS-stimulation and measured after 1 hr by ELISA; format: functional, cell-based; summary of the method: as §4
[20] = Absorption property of the compound in DMSO assessed as minimum absorption wavelength at 100 uM; format: physicochemical
[21] = Emission property of the compound in DMSO assessed as excited state emission wavelength at 100 uM; format: physicochemical
[22] = Emission property of the compound in DMSO assessed as tautomeric state emission wavelength at 100 uM; format: physicochemical
[23] = Absorption property of the compound in pH 7.4 PBS buffer assessed as absorption wavelength at 100 uM; format: physicochemical; conditions: pH 7.4, 100 µM
[24] = Absorption property of the compound in water assessed as absorption wavelength at 100 uM; format: physicochemical; conditions: buffer
[25] = Absorption property of the compound in 10% FBS supplemented DMEM-F12 medium assessed as absorption wavelength at 100 uM; format: physicochemical
[26] = Emission property of the compound in pH 7.4 PBS buffer assessed as excited state emission wavelength at 100 uM; format: physicochemical; conditions: pH 7.4, 100 µM
[27] = Emission property of the compound in water assessed as emission wavelength at 100 uM; format: physicochemical; conditions: buffer
Summary of the method: (§5)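 Emission spectra recorded at 0.1 mM in water, 10 mM PBS pH 7.4, or DMEM/F12K with 10% FBS; excitation 410 nm or 467 nm, slit width 3.0 nm.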

[28] = Emission property of the compound in 10% FBS supplemented DMEM-F12 medium assessed as emission wavelength at 100 uM; format: physicochemical; summary of the method: as §5
Albumin [29] = biological target: T1, Albumin; assay: Binding affinity to bovine serum albumin at pH 7.4 TRIS buffer at 1:1 ratio of compound to protein by fluorescence based assay; format: ADME; conditions: cattle, isolated protein; summary of the method: as §2
[30] = Emission property of the compound in 10% FBS supplemented DMEM-F12 medium assessed as excitation wavelength; format: physicochemical
[31] = Drug metabolism in DMSO assessed as CO release at 0.05 mmol incubated for 24 hrs under 419 nm light illumination
[32] = Drug metabolism in DMSO assessed as sodium 7-(benzoyloxy)-6-carboxynaphthalene-1-sulfonate metabolite formation at 0.05 mmol incubated for 24 hrs under 419 nm light illumination by HSQC analysis
[33] = Drug metabolism in DMSO assessed as sodium 7-(benzoyloxy)-6-carboxynaphthalene-1-sulfonate metabolite formation at 0.05 mmol incubated for 24 hrs under 419 nm light illumination by HMBC analysis
[34] = Drug metabolism in DMSO assessed as sodium 7-(benzoyloxy)-6-carboxynaphthalene-1-sulfonate metabolite formation at 0.05 mmol incubated for 24 hrs under 419 nm light illumination by FTIR analysis
[35] = Drug metabolism in DMSO assessed as sodium 7-(benzoyloxy)-6-carboxynaphthalene-1-sulfonate metabolite formation at 0.05 mmol incubated for 24 hrs under 419 nm light illumination by 13C-NMR analysis
[36] = Drug metabolism in DMSO assessed as sodium 7-(benzoyloxy)-6-carboxynaphthalene-1-sulfonate metabolite formation at 0.05 mmol incubated for 24 hrs under 419 nm light illumination by 2D-COSY analysis
[37] = Drug metabolism in DMSO assessed as sodium 7-(benzoyloxy)-6-carboxynaphthalene-1-sulfonate metabolite formation at 0.05 mmol incubated for 24 hrs under 419 nm light illumination by ESI/APCI-MS analysis
[38] = Absorption property of the compound in DMSO assessed as reduction in absorption wavelength at 0.05 mmol incubated for 14 hrs under 419 nm light illumination; format: physicochemical

T1 sequence (P02769 whole entry): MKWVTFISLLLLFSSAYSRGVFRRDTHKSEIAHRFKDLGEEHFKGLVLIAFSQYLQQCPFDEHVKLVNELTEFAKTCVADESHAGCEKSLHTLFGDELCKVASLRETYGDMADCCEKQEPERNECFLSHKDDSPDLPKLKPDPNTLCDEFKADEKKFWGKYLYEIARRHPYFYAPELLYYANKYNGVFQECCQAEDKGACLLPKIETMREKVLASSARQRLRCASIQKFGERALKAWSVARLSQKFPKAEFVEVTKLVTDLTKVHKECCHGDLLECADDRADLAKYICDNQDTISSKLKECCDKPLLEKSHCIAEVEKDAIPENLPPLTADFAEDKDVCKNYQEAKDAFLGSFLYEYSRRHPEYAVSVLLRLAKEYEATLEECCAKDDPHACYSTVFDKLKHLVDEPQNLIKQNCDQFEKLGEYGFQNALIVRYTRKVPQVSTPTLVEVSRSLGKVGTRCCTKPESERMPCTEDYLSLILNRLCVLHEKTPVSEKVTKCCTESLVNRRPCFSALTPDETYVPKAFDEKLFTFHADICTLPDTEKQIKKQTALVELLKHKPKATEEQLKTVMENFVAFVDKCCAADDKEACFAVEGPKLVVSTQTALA

Compound: O=C(Oc1cc2ccccc2cc1C(=O)O)c1ccccc1
Activity (RAW264.7 [1]): Non-Toxic

Compound: O=C(Oc1cc2c(S(=O)(=O)O)cccc2cc1C(=O)O)c1ccccc1
Activity (RAW264.7 [1]): Non-Toxic

solubility [3]: Soluble | solubility [4]: Soluble | solubility [5]: Soluble | solubility [6]: Soluble | Stability [7]: Stable | Stability [8]: Stable | Stability [9]: Stable | Ka (Albumin [11]): 4.1 ×10⁵ /M | Drug uptake [13]: Not Active | Drug uptake [14]: Not Active | Drug metabolism [15]: Metabolite_Detected | Drug metabolism [16]: Metabolite_Detected | Activity [20]: 410 nm | Activity [21]: 480 nm | Activity [22]: 610 nm | Activity [23]: 450 to 500 nm | Activity [24]: 450 to 500 nm | Activity [25]: 450 to 500 nm | Activity [26]: 410 nm | Activity [27]: 560 nm | Activity [28]: 600 nm | Activity (Albumin [29]): Active | Activity [30]: 467 nm
Compound: O=c1c(O)c(-c2ccccc2)oc2cc3c(S(=O)(=O)[O-])cccc3cc12.[Na+]
Activity (RAW264.7 [2]): Non-Toxic | Stability [10]: Stable | Drug metabolism [12]: Metabolite detected | Activity (RAW264.7 [17]): Non-Toxic | Activity (RAW264.7 [18]): Active | Activity (RAW264.7 [19]): Active | Drug metabolism [31]: Metabolite detected | Drug metabolism [32]: Metabolite detected | Drug metabolism [33]: Metabolite detected | Drug metabolism [34]: Metabolite detected | Drug metabolism [35]: Metabolite detected | Drug metabolism [36]: Metabolite detected | Drug metabolism [37]: Metabolite detected

Ka (Albumin [11]): 3.2 ×10³ /M | Drug uptake [13]: Active | Drug metabolism [15]: Metabolite_Detected | Activity (Albumin [29]): Active | Activity [38]: Active
Compound: O=c1c(O)c(-c2ccccc2)oc2cc3ccccc3cc12
Activity (RAW264.7 [2]): Non-Toxic | IC50 (RAW264.7 [1]; Mus musculus, RAW264.7): 22.4 µM | Activity (RAW264.7 [18]): Active | Activity (RAW264.7 [19]): Active | Drug metabolism [31]: Metabolite detected

Source: ChEMBL document CHEMBL4414603, “Extracellular vs Intracellular Delivery of CO: Does It Matter for a Stable, Diffusible Gasotransmitter?” (J Med Chem, 2019)
